Most compounds without a hit are left out; they make up all but 3% or so of the library.
M4 antag: antagonists of human muscarinic M4 receptor (CHRM4). inhibition, % at 3 µM. P08173. CHO-hM4 cells, ACh EC80, Fluo-8 calcium fluorescence. AID 624125. 0.73% of 360,000 active;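 active = inhibition above its plate's cutoff, the mean inhibition of sample wells plus 3 SD, cut at about 27% in these data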;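 note: 0% = acetylcholine EC80 with DMSO and 100% = DMSO without agonist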
TAAR1 antagonist: antagonists of human TAAR1; AID 624466; 1.5% of 360,000 active; CHO RD-HGA16 TAAR1, Fluo-8 calcium fluorescence, antagonist; inhibition, % at 3 µM; Q96RJ0;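 active = inhibition above a per-plate cutoff, the mean inhibition of test compounds on that plate plus 3 SD, cut at about 49% in these data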;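 note: 0% = DMSO plus EC80 beta-PEA response and 100% = DMSO alone without agonist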
Target sequence (Q96RJ0 whole entry, looked up): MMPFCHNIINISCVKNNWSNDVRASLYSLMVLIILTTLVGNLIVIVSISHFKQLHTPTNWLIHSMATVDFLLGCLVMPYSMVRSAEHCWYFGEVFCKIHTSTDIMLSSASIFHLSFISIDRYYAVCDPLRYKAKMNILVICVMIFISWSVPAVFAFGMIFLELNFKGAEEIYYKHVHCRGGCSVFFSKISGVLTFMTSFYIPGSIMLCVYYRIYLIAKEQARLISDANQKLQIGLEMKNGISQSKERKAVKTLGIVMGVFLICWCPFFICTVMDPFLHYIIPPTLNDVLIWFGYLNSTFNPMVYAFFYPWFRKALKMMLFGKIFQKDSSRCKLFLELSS
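System: RD-HGA16 CHO cells with stable hTAAR1 and Gα16 | Probe or stimulus: EC80 β-phenethylamine stimulus | Dosing: 3 µM, single point | Times: Dye loading 75 min at 37 °C, then 30 min room temperature | Measured by: Fluo-8 calcium-sensitive fluorescence | Read-out basis: % inhibition of agonist calcium response | Replicates: n of 1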
TAAR1 ag: human TAAR1 agonism | Q96RJ0 | CHO RD-HGA16 TAAR1, Fluo-8 calcium fluorescence; vehicle wells 0%, saturating PEA agonist 100% | activation, % at 3 µM | 0.99% of 360,000 active | AID 624467;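 active = activation above the mean activation of all test compounds in the run plus 3 SD, cut at about 38% in these data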
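Repeats: no replicates (n 1) | Material: CHO-derived RD-HGA16 cells with stable Gα16 and human TAAR1 | Technique: Kinetic Fluo-8 calcium fluorescence | Schedule: 17-24 h seeding, 75 min 37 °C dye, 30 min RT | Evaluation: % activation from peak over basal fluorescence ratio, DMSO-to-PEA scaled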
CHRM4 agonist: CHRM4 agonism in calcium assay; CHO-K1 hM4/Gqi5, Fluo-8 calcium fluorescence; vehicle 0%, full acetylcholine response 100%; activation, % at 3 µM; 0.14% of 360,000 active;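 active = activation above the run mean over all test wells plus 3 SD, cut at about 32% in these data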;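 note: peak over basal fluorescence ratio per well then scaled between controls; 0% = DMSO wells and 100% = acetylcholine at EC100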
M4 PAM: positive allosteric modulators of human muscarinic M4 receptor; CHO-K1 hM4/Gqi5, Fluo-8 calcium fluorescence, ACh EC20; 0% = ACh EC20, 100% = maximal ACh; AID 624126; 0.4% of 360,000 active; activation, % at 3 µM;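 active = activation above its plate's cutoff, the mean activation of sample wells plus 3 SD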
TAAR1 nonsel count: counter-screen for TAAR1 antagonists: nonselective antagonists; AID 651780; 77% of 2,400 active; shares compounds with TAAR1 antagonist; counterscreen cell line, calcium fluorescence, antagonist mode; inhibition, % at 3 µM; in the data active = inhibition above about 22%;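 note: CHO-Ga16 host cells stimulated with ATP at an EC80 level; 0% = agonist EC80 plus vehicle and 100% = vehicle without agonist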
TAAR1 ant conf: confirmation of human TAAR1 antagonists; inhibition, % at 3 µM; AID 651785; TAAR1-expressing cells, fluorescence antagonist read-out; 40% of 2,400 active; shares compounds with TAAR1 antagonist; in the data active = inhibition above about 49%;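 note: CHO-Ga16 host cells challenged with agonist PEA near its EC80; 0% = agonist at EC80 plus vehicle and 100% = vehicle with no agonist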
Ga16 nonsel ag: nonselective Ga16 agonism, counter-screen. activation, % at 3 µM. shares compounds with TAAR1 antagonist. 18% of 2,400 active. Ga16-expressing cells, calcium fluorescence, agonist counterscreen; in the data active = activation above about 12%;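 note: 0% = vehicle wells and 100% = saturating stimulus response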
TAAR1 ag counter: TAAR1 agonism, antagonist counter-screen | shares compounds with TAAR1 antagonist | hTAAR1 cell line, fluorescence activation, agonist mode | activation, % at 3 µM | 2% of 2,400 active; in the data active = activation above about 37%;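 note: CHO cells stably expressing TAAR1 with calcium dye readout; 0% = DMSO vehicle and 100% = full agonist response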
An asterisk follows results filed as active; nt = no result shown.

SMILES	M4 antag	TAAR1 antagonist	TAAR1 ag	CHRM4 agonist	M4 PAM	TAAR1 nonsel count	TAAR1 ant conf	Ga16 nonsel ag	TAAR1 ag counter
Cn1c(C(=O)Nc2ccc3c(c2)OCO3)cc2c(=O)n(C)c3ccccc3c21	-4	-1	1	2	5	nt	nt	nt	nt
O=C(NCCNC(=O)c1ccc(Br)o1)c1ccc(Br)o1	9	1	3	1	-2	nt	nt	nt	nt
CCCNC(=O)C1(C)CCCN(Cc2ccccc2F)C1 (stereo unspecified)	2	1	1	0	-2	nt	nt	nt	nt
COC(=O)C1=C(C)N(Cc2ccc(Cl)cc2)C(=S)NC1c1cccc(F)c1 (stereo unspecified)	nt	38	1	nt	nt	nt	nt	nt	nt
COC(=O)C1=C(C)N(Cc2ccc(F)cc2)C(=S)NC1c1cccc(Br)c1 (stereo unspecified)	nt	54*	-1	nt	nt	19	27	3	4
COc1ccc(/C=N/Nc2snc(SC)c2C#N)cc1OC	0	4	26	6	13	nt	nt	nt	nt
COc1cc(C(=O)N/N=C/c2cc([N+](=O)[O-])cs2)cc(OC)c1OC	7	102*	-4	1	6	4	5	0	0
CN(Cc1ccccc1)C(=O)c1ncn(Cc2ccccc2)c1C(=O)N(C)Cc1ccccc1	10	64*	29	21	-6	29*	56*	12*	9
c1ccc(-c2cc3c(N4CCN(c5ncccn5)CC4)ncnc3s2)cc1	0	55*	5	4	-6	30*	50*	4	6
CSc1cccc(NC(=O)CCn2c(=O)c3cccn3c3cccnc32)c1	-14	57*	23	2	-1	25*	48	9	17
O=C(NCCc1ccc(F)cc1)c1cccc(NC(=O)c2ccccc2)c1	15	61*	14	12	-6	33*	51*	9	9
COc1ccc(CNn2c(-c3cccc(C)c3)nc3ccccc3c2=O)cc1OC	-4	59*	17	10	-11	24*	47	6	4
COc1cccc(C2C(C(=O)Nc3cccnc3)=C(C)Nc3nnnn32)c1OC (stereo unspecified)	7	15	6	1	1	nt	nt	nt	nt
CC(C)OC(=O)[C@@H](Cc1ccccc1)N[C@H](/C=C/c1ccccc1)[C@@H](O)Cc1ccccc1	nt	26	0	nt	nt	nt	nt	nt	nt
Nc1nc(/C=C/c2cccnc2)nc(-c2ccccc2O)n1	-11	67*	33	13	-6	32*	58*	14*	18
Cc1cccc(NC(=O)Cn2nnc(-c3cccs3)n2)c1C	-2	66*	14	2	8	20	46	4	7
CSc1ccc(/C=N/NC(=O)CN2CCN(Cc3ccccc3Cl)CC2)cc1	-7	4	3	2	-9	nt	nt	nt	nt
N#Cc1cc(NC(=O)c2ccc(Cl)cc2)ccc1Sc1ccccc1	-6	73*	6	6	0	35*	48	9	2
O=Nc1c(-c2c(O)[nH]c3cc(Br)ccc23)[nH]c2ccccc12	-15	50*	-3	-2	-4	21	33	-1	-4
CN(C(=O)COC(=O)/C=C/c1cn(-c2ccccc2)nc1-c1ccc2c(c1)OCCO2)C1CCS(=O)(=O)C1 (stereo unspecified)	4	23	4	5	-12	nt	nt	nt	nt
COc1ccc(CN2C[C@@]3(O)CC[C@@H](O)[C@@H](OC)[C@@H]3[C@@](C)(O)[C@@H]2CC=C(C)C)cc1	nt	-19	1	nt	nt	nt	nt	nt	nt
CCCS(=O)(=O)NC(=O)C1(C)CCCN(C(=O)CSc2ccccc2)C1 (stereo unspecified)	-3	-11	2	0	3	nt	nt	nt	nt
COCCOC(=O)c1c(C)n(C)c2ccc(OC(=O)c3ccccc3OC)cc12	4	53*	12	16	-6	26*	45	9	7
COC(=O)C1=C(C)N(Cc2cccc(C(F)(F)F)c2)C(=NCc2cccc(C(F)(F)F)c2)NC1c1ccc(Cl)cc1 (stereo unspecified)	nt	6	11	nt	nt	nt	nt	nt	nt
CC(C)C(=O)Nc1cccc(C(=O)OCC(=O)c2ccc(Cl)cc2Cl)c1	-3	78*	19	2	-2	54*	61*	14*	7
SMILES	M4 antag	TAAR1 antagonist	TAAR1 ag	CHRM4 agonist	M4 PAM	TAAR1 nonsel count	TAAR1 ant conf	Ga16 nonsel ag	TAAR1 ag counter
COc1ccc2[nH]c3c(=O)n(/N=C/[C@H]4C(C)C=C(C)CC4C)c(=O)[nH]c3c2c1 (stereo partly specified)	2	60*	18	0	0	34*	48	9	10
CC(C)CCNC(=O)C(c1ccc(O)cc1)N(Cc1cccs1)C(=O)C1COc2ccccc2O1 (stereo unspecified)	3	57*	5	8	-3	27*	54*	4	1
Cc1ccccc1S(=O)(=O)N1CCCc2nc(-c3ccc(Br)cc3)ccc21	nt	-33	0	nt	nt	nt	nt	nt	nt
CN(c1ccccc1)S(=O)(=O)c1cccc(C(=O)Nc2nccs2)c1	-7	8	7	6	-9	nt	nt	nt	nt
Cc1ccc(S(=O)(=O)N(C)C)cc1NC(=O)c1cc(-c2ccncc2)nc2ccccc12	-12	54*	12	16	-7	21	34	7	10
C[C@H](O)[C@@H]1C(=O)N2CCc3c([nH]c4ccccc34)[C@@H]2C[C@@H]1N(C)C(=O)OCc1ccccc1	nt	8	8	nt	nt	nt	nt	nt	nt
O=C1CCCC/C=C\C[C@H](CC(=O)N(CCO)Cc2ccccc2)C(=O)NC[C@H](c2ccccc2)O1	-11	-5	4	4	0	nt	nt	nt	nt
O=C(NCCc1ccccc1)c1nc(CS(=O)(=O)c2ccc(Cl)cc2)no1	-8	7	5	9	-3	nt	nt	nt	nt
O=[N+]([O-])c1cccnc1SCc1c(F)cccc1Cl	-1	52*	10	-1	-9	16	27	3	9
CCC(C)Sc1ccc(-c2nc3ccc(C)cn3c2NCc2ccccc2)cc1 (stereo unspecified)	6	72*	6	7	-8	39*	57*	5	8
COc1ccc(NC(=O)C2CC(c3c(F)cccc3Cl)=NO2)cc1 (stereo unspecified)	-5	11	3	3	-5	nt	nt	nt	nt

Source: PubChem (The Scripps Research Institute Molecular Screening Center)
